Results on 23 molecules are retold here after ChEMBL document CHEMBL1154362, “Lead optimization and structure-based design of potent and bioavailable deoxycytidine kinase inhibitors” (Bioorg Med Chem Lett, 2009).

Activity calls are given as the source filed them. The rule behind the calls is not given here.

In data set [1] the target is T1, Deoxycytidine kinase (Homo sapiens, UniProt P27707). Briefly: Inhibition of human deoxycytidine kinase by lysate filter binding assay.
Target sequence in this assay (P27707 whole entry): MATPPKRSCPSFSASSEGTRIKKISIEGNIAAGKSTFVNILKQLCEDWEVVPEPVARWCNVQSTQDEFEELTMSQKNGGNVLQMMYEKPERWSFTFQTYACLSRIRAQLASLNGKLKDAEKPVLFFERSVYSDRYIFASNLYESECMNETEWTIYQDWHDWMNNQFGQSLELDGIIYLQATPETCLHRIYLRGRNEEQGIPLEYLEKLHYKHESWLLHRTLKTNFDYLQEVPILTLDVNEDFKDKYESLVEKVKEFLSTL
The nature of data set [2]: Half life in mouse at 10 mg/kg, po. The class given is ADME, organism-based. On the set-up: dose 10 mg/kg, route oral. Conditions: in vivo. Summed up: (§1)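 Mouse PK: single doses of 10 mpk po and 1 mpk iv, with blood sampled to measure compound levels. Clearance and volume came from the iv dose. AUC to infinity, Cmax and other parameters came from the po dosing data.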

Data set [3] is described as follows: Bioavailability in mouse at 10 mg/kg, po. To be noted: in vivo. The class given is ADME, organism-based. Summed up: as §1
Data set [4] can be described thus: Terminal volume of distribution in mouse at 1 mg/kg, iv. Conditions: in vivo, read-out: Vz. The class given is ADME, organism-based. Further details: dose 1 mg/kg, route intravenous. Summed up:
as §1

Data set [5] is described as follows: Clearance in mouse at 1 mg/kg, iv. Conditions: in vivo. On the set-up: dose 1 mg/kg, route intravenous. The class given is ADME, organism-based. In short, it runs like this: as §1
The nature of data set [6]: Cmax in mouse at 10 mg/kg, po. Conditions: in vivo. Further details: dose 10 mg/kg, route oral. The class given is ADME, organism-based. Summed up:
as §1

Data set [7] is described as follows: AUC ((0 to infinity)) in mouse at 10 mg/kg, po. The class given is ADME, organism-based. Further details: time infinity, dose 10 mg/kg, route oral. Conditions: plasma. In short, it runs like this:
as §1

Data set [8] in a line: Tmax in mouse at 10 mg/kg, po. The class given is ADME, organism-based. On the set-up: dose 10 mg/kg, route oral. Conditions: in vivo. Summed up:
as §1

The target in data set [9] is T1, Deoxycytidine kinase. Nature of the data set: Inhibition of deoxycytidine kinase in anti CD3 and anti CD28 -stimulated human T cells assessed as reduction in deoxythymidine incorporation. The class given is cell-based. Conditions: T-cell.
Target sequence in this assay (P27707 whole entry, looked up): as the sequence (P27707 whole entry) above
Data set [10] concerns Mus musculus. Briefly: Inhibition of deoxycytidine kinase in anti CD3 -stimulated mouse assessed as reduction in [3H]deoxycytidine incorporation at 100 mg/kg, po treated 1 day before, day 0 and day 1 after anti CD3 challenge measured on day 2. The class given is functional, organism-based. Further details: dose 100 mg/kg. Summed up:
(§2)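 In vivo mouse dCK inhibition. Compound was given by oral gavage on day -1, day 0 and day 1. Anti-CD3 (0.5 µg/g body wt) was given ip on day 0, after the second dose. […] (100 µCi/animal) was given ip on day 1. Spleens were harvested on day 2 and dissociated into single-cell suspensions normalized to 30 mg/ml by spleen weight. Aliquots were filtered onto glass fibre and counted by liquid scintillation. n = 6-8 mice per group; controls were vehicle and no anti-CD3.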

The target of data set [11] is Deoxycytidine kinase (Mus musculus) (UniProt P43346). Briefly: Inhibition of deoxycytidine kinase in anti CD3 and anti CD28 -stimulated mouse T cells assessed as reduction in deoxythymidine incorporation. The class given is cell-based. Conditions: T-cell.
The subject of data set [12] is Mus musculus. Briefly: Inhibition of deoxycytidine kinase in anti CD3 -stimulated po dosed mouse assessed as reduction in [3H]deoxycytidine incorporation treated 1 day before, day 0 and day 1 after anti CD3 challenge measured on day 2. The class given is functional, organism-based. In short, it runs like this:
as §2

The subject of the next data set is Liver microsomes. Briefly: Stability in human liver microsomes. The class given is ADME, Microsome. (In general: Microsomes from liver hold many membrane-bound enzymes, among them those of drug oxidation.)
Data set [13] can be described thus: Stability in mouse liver microsomes. The class given is ADME, Microsome.
Data set [14] deals with T1, Deoxycytidine kinase. Briefly: Inhibition of deoxycytidine kinase in anti CD3 and anti CD28 -stimulated human T cells assessed as reduction in [3H]deoxycitidine incorporation. The class given is cell-based, T-cell.
Target sequence in this assay (P27707 whole entry): as above
For data set [15], the target named is Deoxycytidine kinase (Mus musculus, UniProt P43346). Nature of the data set: Inhibition of deoxycytidine kinase in anti CD3 and anti CD28 -stimulated mouse T cells assessed as reduction in [3H]deoxycitidine incorporation. The class given is cell-based, T-cell.
Sequence of Deoxycytidine kinase (Mus musculus, UniProt P43346) (P43346 whole entry): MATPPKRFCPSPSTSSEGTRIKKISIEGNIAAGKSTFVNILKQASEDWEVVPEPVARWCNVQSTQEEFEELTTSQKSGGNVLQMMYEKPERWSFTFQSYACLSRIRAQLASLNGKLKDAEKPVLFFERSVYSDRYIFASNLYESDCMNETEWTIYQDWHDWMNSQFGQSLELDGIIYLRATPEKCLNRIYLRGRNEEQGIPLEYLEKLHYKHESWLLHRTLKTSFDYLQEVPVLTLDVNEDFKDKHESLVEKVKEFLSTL

Sequence of Deoxycytidine kinase (Mus musculus) (P43346 whole entry, looked up): as the sequence (P43346 whole entry) above

Regarding `Nc1nc(=O)n([C@H]2CC[C@H](NC(=O)c3cccc(-c4cccc(Cl)c4)c3)C2)cc1F`, the IC50 (commonly the concentration that inhibits the measured activity by half) on Deoxycytidine kinase [1] was 23 nM.

As for `Nc1nc(=O)n([C@H]2CC[C@H](NC(=O)c3cccc(-c4ccc(Cl)cc4)c3)C2)cc1F`, in data set [2], the half-life – broadly, the time in which the quantity being followed falls by half – is 0.8 h. Besides, the bioavailability (commonly dose-corrected exposure relative to a reference, in per cent) in [3] is 12%. This molecule yielded a half-inhibitory concentration (IC50) on Deoxycytidine kinase [1] of 42 nM. The Vd in data set [4] worked out at 0.2 L/kg. Moreover, the clearance – broadly, the rate of elimination divided by the concentration – in [5] worked out at 3 mL/min/kg. Further, in [6], the Cmax (as a rule, the highest concentration seen after dosing) amounted to 16.2 µM. For the same molecule, the AUC(0-inf) (usually the area under the concentration-time curve extrapolated to infinity) in data set [7] stood at 15.8 µM·h. Moreover, the Tmax (commonly the time from dosing to the highest level) in data set [8] came to 0.3 h.

`Cc1cc(Cl)ccc1-c1cccc(C(=O)N[C@H]2CC[C@H](n3cc(F)c(N)nc3=O)C2)c1`: the half-life in data set [2] is 1.3 h. For the same molecule, in [3], the bioavailability was 58%. At Deoxycytidine kinase [1], this molecule displayed an IC50 of 21 nM. The Vd in data set [4] was determined as 1.6 L/kg. In [5], the clearance is 20 mL/min/kg. In addition, in data set [6], the Cmax was 10.1 µM. In data set [7], this molecule yielded an AUC(0-inf) of 10.8 µM·h. Also, the Tmax in data set [8] came out at 0.3 h.

Molecule `Nc1nc(=O)n([C@H]2CC[C@H](NC(=O)c3cc(-c4cc5ccccc5s4)ccn3)C2)cc1F` gave a half-life in [2] of 1.5 h. For the same molecule, in data set [3], the bioavailability is 42%. Besides, the result (on Deoxycytidine kinase [9]; in data set [11]) was inactive. Further, the half-inhibitory concentration (IC50) at Deoxycytidine kinase [1] was found to be 1.7 nM. In data set [4], the Vd came to 0.8 L/kg. Further, the clearance in data set [5] turned out to be 7 mL/min/kg. For the same molecule, in [6], the concentration peaked (Cmax) at 7.4 µM. The outcome with Mus musculus [10] was Active. Besides, the Activity result in the data set with Mus musculus [12] is “Dose-dependent effect”. The molecule further displayed an AUC(0-inf) in [7] of 22 µM·h. Further, the Stability result (with Liver microsomes; in data set [13]) was “Stable” each time. For the same molecule, the Tmax in data set [8] amounted to 0.6 h. Moreover, the EC50 (as a rule, the midpoint of the concentration-response curve) came to 90 nM at Deoxycytidine kinase [14] and 17 nM at Deoxycytidine kinase [15].

Consider `Nc1nc(=O)n([C@H]2CC[C@H](NS(=O)(=O)c3ccccc3)C2)cc1F`, for which, at Deoxycytidine kinase [1], the IC50 is 3600 nM.

Consider `Cc1ccc(-c2cccc(S(=O)(=O)N[C@H]3CC[C@H](n4cc(F)c(N)nc4=O)C3)c2)cc1`, for which the IC50 on Deoxycytidine kinase [1] was determined as 110 nM.

`Nc1nc(=O)n([C@H]2CC[C@H](NS(=O)(=O)c3cccc(-c4ccccc4Cl)c3)C2)cc1F` had an IC50 at Deoxycytidine kinase [1] of 45 nM.

Take `Nc1nc(=O)n([C@H]2CC[C@H](NS(=O)(=O)c3cccc(-c4ccc(C(=O)O)cc4)c3)C2)cc1F`: the IC50 on Deoxycytidine kinase [1] was found to be 15300 nM.

Regarding `COc1ccc(-c2cccc(S(=O)(=O)N[C@H]3CC[C@H](n4cc(F)c(N)nc4=O)C3)c2)cc1`, the half-life in data set [2] was 1.2 h. In data set [3], this molecule displayed a bioavailability of 9%. The molecule further showed an IC50 at Deoxycytidine kinase [1] of 64 nM. Moreover, the Vd in data set [4] was found to be 4.4 L/kg. This molecule came in with a clearance in [5] of 63 mL/min/kg. This molecule came in with a Cmax in data set [6] of 0.3 µM. In data set [7], this molecule yielded an AUC(0-inf) of 0.6 µM·h. Further, the Tmax in data set [8] amounted to 0.8 h.

`Nc1nc(=O)n([C@H]2CC[C@H](NS(=O)(=O)c3ccc([N+](=O)[O-])cc3)C2)cc1F` gave an IC50 at Deoxycytidine kinase [1] of 3200 nM.

`Nc1nc(=O)n([C@H]2CC[C@H](NS(=O)(=O)c3cccc(Br)c3)C2)cc1F`: on Deoxycytidine kinase [1], the half-maximal inhibitory concentration (IC50) turned out to be 1900 nM.

At Deoxycytidine kinase [1], `Nc1nc(=O)n([C@H]2CC[C@H](NC(=O)c3cccc(-c4ccccc4)c3)C2)cc1F` yielded a 50% inhibitory concentration (IC50) of 260 nM.

`COc1ccc(-c2cccc(C(=O)N[C@H]3CC[C@H](n4cc(F)c(N)nc4=O)C3)c2)cc1`: in data set [2], the half-life was 1.6 h. The molecule also yielded a bioavailability in [3] of 17%. The IC50 at Deoxycytidine kinase [1] is 30 nM. Moreover, in data set [4], the Vd was determined as 1.3 L/kg. Moreover, the clearance in [5] was determined as 18 mL/min/kg. The concentration in data set [6] peaked (Cmax) at 3.4 µM. The total exposure AUC(0-inf) in [7] was 3.8 µM·h. Also, in [8], the Tmax worked out at 0.3 h.

Consider `N#Cc1ccc(-c2cccc(S(=O)(=O)N[C@H]3CC[C@H](n4cc(F)c(N)nc4=O)C3)c2)cc1`, for which the IC50 on Deoxycytidine kinase [1] turned out to be 49 nM.

The molecule `Nc1nc(=O)n([C@H]2CC[C@H](NS(=O)(=O)c3ccc(Br)cc3)C2)cc1F` displayed an IC50 on Deoxycytidine kinase [1] of 2700 nM.

For `Nc1nc(=O)n([C@H]2CC[C@H](NS(=O)(=O)c3cccc(-c4ccc(Cl)cc4Cl)c3)C2)cc1F`, the concentration for half-maximal inhibition (IC50) at Deoxycytidine kinase [1] is 21 nM.

In data set [2], `Cc1cc(Cl)ccc1-c1cccc(S(=O)(=O)N[C@H]2CC[C@H](n3cc(F)c(N)nc3=O)C2)c1` gave a half-life of 1.6 h. Further, in data set [3], the bioavailability was 15%. Moreover, the IC50 at Deoxycytidine kinase [1] is 21 nM. Also, in data set [4], the Vd came to 3 L/kg. Also, the clearance in [5] was found to be 23 mL/min/kg. Moreover, the Cmax in data set [6] came to 1.5 µM. For the same molecule, the area under the curve AUC(0-inf) in data set [7] came to 2.3 µM·h. In [8], the time to peak (Tmax) came out at 0.3 h.

Molecule `CS(=O)(=O)c1ccc(-c2cccc(S(=O)(=O)N[C@H]3CC[C@H](n4cc(F)c(N)nc4=O)C3)c2)cc1` came in with a half-maximal inhibitory concentration (IC50) at Deoxycytidine kinase [1] of 63 nM.

Consider `Nc1nc(=O)n([C@H]2CC[C@H](NS(=O)(=O)c3cccc(-c4cccc(Cl)c4)c3)C2)cc1F`, for which the IC50 on Deoxycytidine kinase [1] was found to be 79 nM.

`Nc1nc(=O)n([C@H]2CC[C@H](NS(=O)(=O)c3ccc(-c4ccccc4)cc3)C2)cc1F` gave a half-inhibitory concentration (IC50) on Deoxycytidine kinase [1] of 350 nM.

Turning to `NC(=O)c1ccc(-c2cccc(S(=O)(=O)N[C@H]3CC[C@H](n4cc(F)c(N)nc4=O)C3)c2)cc1`, the concentration for half-maximal inhibition (IC50) at Deoxycytidine kinase [1] is 89 nM.

Consider `Nc1nc(=O)n([C@H]2CC[C@H](NS(=O)(=O)c3cccc(-c4ccc(Cl)cc4)c3)C2)cc1F`, for which, in data set [2], the half-life was 2.1 h. At Deoxycytidine kinase [1], this molecule showed a concentration for half-maximal inhibition (IC50) of 51 nM. Further, the Vd in [4] is 16 L/kg. In [5], this molecule gave a clearance of 140 mL/min/kg. In addition, in data set [6], the peak concentration (Cmax) was found to be 1 µM. In addition, the AUC(0-inf) in data set [7] was 5.2 µM·h. Besides, the Tmax in data set [8] came out at 2 h.

For `Nc1nc(=O)n([C@H]2CC[C@H](NS(=O)(=O)c3cccc(-c4ccccc4)c3)C2)cc1F`, the IC50 at Deoxycytidine kinase [1] worked out at 120 nM.
